# Experimental data taken from article PMC3697071 (Natural product communications, 2010).
# Legend:
# [1] = system: Leishmania donovani promastigotes; experiment: Antileishmanial assay; assay type: cell-based; conditions: 72 h; for IC50 / IC90: Leishmania donovani; for IC50: read-out: L. donovani IC50; for IC90: read-out: L. donovani IC90; for L. donovani IC50 / L. donovani IC90: promastigotes
# [2] = system: Cryptococcus neoformans ATCC 90113; experiment: Antimicrobial assay; assay type: cell-based; conditions: for MIC / IC50: Cryptococcus neoformans; for MIC: ATCC90113, read-out: C. neoformans MIC; for IC50: ATCC90113, read-out: C. neoformans IC50; for C. neoformans MIC: second value of IC50/MIC; for C. neoformans IC50: first value of IC50/MIC
# [3] = system: Aspergillus fumigatus ATCC 90906; experiment: Antimicrobial assay; assay type: cell-based; conditions: for IC50: Aspergillus fumigatus, ATCC90906, read-out: A. fumigatus IC50; for A. fumigatus MIC: second value of IC50/MIC; for A. fumigatus IC50: first value of IC50/MIC
# [4] = system: Candida albicans ATCC 90028; experiment: Antimicrobial assay; assay type: cell-based; conditions: for IC50: Candida albicans, ATCC90028, read-out: C. albicans IC50; for C. albicans IC50: first value of IC50/MIC
# [5] = system: P. falciparum D6 (chloroquine-sensitive, Sierra Leone); experiment: Antimalarial/parasite LDH assay, D6 clone; assay type: cell-based, Plasmodium falciparum; conditions: for IC50: Plasmodium falciparum, D6, read-out: P. falciparum D6 IC50; for P. falciparum D6 IC50: chloroquine-sensitive clone D6
# [6] = system: P. falciparum W2 (chloroquine-resistant, Indochina); experiment: Antimalarial/parasite LDH assay, W2 clone; assay type: cell-based, Plasmodium falciparum; conditions: for IC50: Plasmodium falciparum, W2, read-out: P. falciparum W2 IC50; for P. falciparum W2 IC50: chloroquine-resistant clone W2
# [7] = system: Plasmodium falciparum; experiment: Antimalarial/parasite LDH assay, strains not distinguished in text; assay type: cell-based; conditions: for IC50: Plasmodium falciparum, read-out: antiplasmodial IC50; for antimalarial activity against Plasmodium falciparum: result in words
# Method in brief: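 Colorimetric assay of parasite lactate dehydrogenase (pLDH) activity in P. falciparum cultures, run in 96-well format on two strains: Sierra Leone D6 (chloroquine-sensitive) and Indochina W2 (chloroquine-resistant). DMSO served as vehicle control, with artemisinin and chloroquine as drug controls.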
# [8] = system: Staphylococcus aureus ATCC 29213; experiment: Antimicrobial assay; assay type: cell-based; conditions: for IC50 / MIC: Staphylococcus aureus; for IC50: ATCC29213, read-out: S. aureus IC50; for MIC: ATCC29213, read-out: S. aureus MIC; for S. aureus MIC: second value of IC50/MIC; for S. aureus IC50: first value of IC50/MIC
# Method in brief: (§1)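 Modified CLSI broth susceptibility method. Ciprofloxacin drug control in each assay. […] MIC is the lowest test concentration allowing no detectable growth.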
# [9] = system: methicillin-resistant S. aureus ATCC 43300 (MRS); experiment: Antimicrobial assay; assay type: cell-based, Staphylococcus aureus; conditions: for IC50 / MIC: Staphylococcus aureus; for IC50: ATCC43300, read-out: MRS IC50; for MIC: ATCC43300, read-out: MRS MIC; for MRS MIC / MRS IC50: methicillin-resistant S. aureus; for MRS MIC: second value of IC50/MIC; for MRS IC50: first value of IC50/MIC
# Method in brief: as §1
# [10] = system: Escherichia coli ATCC 35218; experiment: Antimicrobial assay; assay type: cell-based; conditions: for IC50: ATCC35218, read-out: E. coli IC50; for E. coli IC50: first value of IC50/MIC
# Method in brief: as §1
# [11] = system: Pseudomonas aeruginosa ATCC 27853; experiment: Antimicrobial assay; assay type: cell-based; conditions: for IC50: ATCC27853, read-out: P. aureginosa IC50; for P. aureginosa IC50: first value of IC50/MIC
# Method in brief: as §1
# [12] = system: Mycobacterium intracellulare ATCC 23068; experiment: Antimicrobial assay; assay type: cell-based; conditions: for IC50: ATCC23068, read-out: M. intracellulare IC50; for M. intracellulare MIC: second value of IC50/MIC; for M. intracellulare IC50: first value of IC50/MIC
# Method in brief: as §1
# [13] = system: Candida krusei ATCC 6258; experiment: Antimicrobial assay; assay type: cell-based; conditions: for C. krusei MIC: second value of IC50/MIC; for C. krusei IC50: first value of IC50/MIC
# [14] = system: monkey kidney fibroblasts (VERO); experiment: Cytotoxicity assay; assay type: cell-based; conditions: VERO cells; max dose […] for pure compounds
# [15] = system: Candida glabrata ATCC 90030; experiment: Antimicrobial assay; assay type: cell-based; conditions: for C. glabrata IC50: first value of IC50/MIC
Structure (SMILES),IC50 [1],IC90 [1],IC50 [3],IC50 [4],IC50 [5],IC50 [6],IC50 [8],IC50 [9],IC50 ([10]; Escherichia coli),IC50 ([11]; Pseudomonas aeruginosa),IC50 ([12]; Mycobacterium intracellulare),S. aureus MIC [8],MRS MIC [9],C. glabrata IC50 [15],C. krusei IC50 [13],C. neoformans IC50 [2],A. fumigatus IC50 [3],C. albicans IC50 [4],S. aureus IC50 [8],MRS IC50 [9],also measured
"C[C@@H]1[C@H](O)[C@@H](C)/C=C/C=C/C=C/C=C/C=C/C=C/C=C/[C@H](O[C@@H]2O[C@H](C)[C@@H](O)[C@H](N)[C@@H]2O)C[C@@H]2O[C@](O)(C[C@@H](O)C[C@@H](O)[C@H](O)CC[C@@H](O)C[C@@H](O)CC(=O)O[C@H]1C)C[C@H](O)[C@H]2C(=O)O [Amphotericin B, reference compound]",0.13 µg/mL,0.3 µg/mL,1.29 µg/mL,0.43 µg/mL,,,,,,,,,,,,,,,,,MIC [2]: 1.25 µg/mL
"C[C@@H]1CC[C@H]2[C@@H](C)C(=O)O[C@@H]3O[C@@]4(C)CC[C@@H]1[C@]32OO4 [Artemisinin, reference compound]",,,,,< 0.026 µg/mL,< 0.026 µg/mL,,,,,,,,,,,,,,,IC50 [7]: < 0.026 µg/mL
"CCN(CC)CCCC(C)Nc1ccnc2cc(Cl)ccc12 (stereo not drawn) [Chloroquine, reference compound]",,,,,< 0.026 µg/mL,0.14 µg/mL,,,,,,,,,,,,,,,
"O=C(O)c1cn(C2CC2)c2cc(N3CCNCC3)c(F)cc2c1=O [Ciprofloxacin, reference compound]",,,,,,,0.1 µg/mL,0.08 µg/mL,0.004 µg/mL,0.06 µg/mL,0.3 µg/mL,,,,,,,,,,"MIC [8]: 0.25 µg/mL; MIC [9]: 0.25 µg/mL; MIC ([10]; Escherichia coli, ATCC35218, read-out: E. coli MIC): 0.008 µg/mL; MIC ([11]; Pseudomonas aeruginosa, ATCC27853, read-out: P. aureginosa MIC): 0.25 µg/mL; MIC ([12]; Mycobacterium intracellulare, ATCC23068, read-out: M. intracellulare MIC): 1 µg/mL"
"CC(C)C1=C(O)C(=O)C2=C(CC[C@H]3C(C)(C)CCC[C@]23C)C1=O [Compound 2, royleanone]",,,> 20 µg/mL,> 20 µg/mL,> 4.76 µg/mL,> 4.76 µg/mL,> 20 µg/mL,> 20 µg/mL,> 20 µg/mL,> 20 µg/mL,> 20 µg/mL,,,,,,,,,,IC50 [2]: > 20 µg/mL
"CC(C)C1=CC2=CC(=O)[C@H]3C(C)(C)CCC[C@]3(C)C2=C(O)C1=O [Compound 3, taxodione]",0.08 µg/mL,0.21 µg/mL,8.9 µg/mL,12.5 µg/mL,1.2 µg/mL,1.2 µg/mL,1.35 µg/mL,1.47 µg/mL,> 20 µg/mL,> 20 µg/mL,11.9 µg/mL,2.5 to 5 µg/mL,2.5 µg/mL,,,,,,,,C. krusei MIC [13]: −; IC50 [2]: 0.58 µg/mL; MIC [2]: 1.25 µg/mL; C. neoformans MIC [2]: 1.25 µg/mL; A. fumigatus MIC [3]: −; C. albicans MIC ([4]; second value of IC50/MIC): −; MIC [8]: 5 µg/mL; MIC [9]: 2.5 µg/mL; M. intracellulare MIC [12]: −; IC50 [7]: 1.2 to 4.8 µg/mL; antimalarial activity against Plasmodium falciparum [7]: weak antimalarial activity
"CC(C)c1cc2c(cc1O)[C@@]1(C)CCCC(C)(C)[C@@H]1CC2 [Compound 6, ferruginol]",4 µg/mL,13 µg/mL,> 20 µg/mL,> 20 µg/mL,> 4.76 µg/mL,> 4.76 µg/mL,1.33 µg/mL,0.96 µg/mL,> 20 µg/mL,> 20 µg/mL,14.5 µg/mL,2.5 to 5 µg/mL,2.5 µg/mL,,,,,,,,IC50 [2]: > 20 µg/mL; MIC [8]: 2.5 µg/mL; MIC [9]: 2.5 µg/mL; M. intracellulare MIC [12]: −
"CC(C)c1cc2c(c(O)c1O)[C@@]1(C)CCCC(C)(C)C1=C(O)C2=O [Compound 7, 6-hydroxysalvinolone]",,,,,,,,,,,,5 µg/mL,2.5 µg/mL,−/− (- =Not Active),−/− (- =Not Active),0.96 µg/mL,11.2 µg/mL,−/− (- =Not Active),1.75 µg/mL,1.56 µg/mL,P. falciparum D6 IC50 [5]: 1.8 µg/mL; P. falciparum W2 IC50 [6]: 2.5 µg/mL; VERO TC50 [14]: 4.5 µg/mL; L. donovani IC50 [1]: 3.2 µg/mL; L. donovani IC90 [1]: 6.5 µg/mL; C. neoformans MIC [2]: 2.5 µg/mL; A. fumigatus MIC [3]: −; E. coli IC50 [10]: −/− (=Not Active); P. aureginosa IC50 [11]: −/− (=Not Active); M. intracellulare IC50 [12]: −/− (=Not Active); antimalarial activity against Plasmodium falciparum [7]: weak antimalarial activity
"CC(CO)c1cc2c(c(O)c1O)[C@@]1(C)CCCC(C)(C)C1=C(O)C2=O (stereo partly drawn) [Compound 8, 6,11,12,16-tetrahydroxy-5,8,11,13-abietatetra-en-7-one]",,,,,,,,,,,,20 µg/mL,20 µg/mL,14.9 µg/mL,14.5 µg/mL,5.9 µg/mL,−/− (- =Not Active),−/− (- =Not Active),6.8 µg/mL,8.44 µg/mL,P. falciparum D6 IC50 [5]: 3.0 µg/mL; P. falciparum W2 IC50 [6]: 4.8 µg/mL; L. donovani IC50 [1]: 12 µg/mL; L. donovani IC90 [1]: 22 µg/mL; C. glabrata MIC ([15]; second value of IC50/MIC): 20 µg/mL; C. krusei MIC [13]: 20 µg/mL; C. neoformans MIC [2]: 20 µg/mL; E. coli IC50 [10]: −/− (=Not Active); P. aureginosa IC50 [11]: −/− (=Not Active); M. intracellulare IC50 [12]: −/− (=Not Active)
"CC1=C(C)C2=CC(=O)c3c(O)c4c(c(O)c3[C@@]2(C)CC1)O[C@@H](C)C4 [Compound 9, uncinatone]",,,,,,,,,,,,,,−/− (- =Not Active),−/− (- =Not Active),−/− (- =Not Active),−/− (- =Not Active),−/− (- =Not Active),−/− (=Not Active),−/− (=Not Active),L. donovani IC50 [1]: 0.2 µg/mL; L. donovani IC90 [1]: 0.9 µg/mL; E. coli IC50 [10]: −/− (=Not Active); P. aureginosa IC50 [11]: −/− (=Not Active); M. intracellulare IC50 [12]: −/− (=Not Active); antimalarial activity against Plasmodium falciparum [7]: inactive
"CC(C)c1cc2c(c(O)c1OC1OCC(O)C(O)C1O)C1(C)CCCC(C)(C)C1CC2 (stereo not drawn) [Compound 10, 11-hydroxy-8,11,13-abietatriene-12-O-β-xylopyranoside]",,,,,,,,,,,,,,−/− (- =Not Active),−/− (- =Not Active),−/− (- =Not Active),−/− (- =Not Active),−/− (- =Not Active),−/− (=Not Active),−/− (=Not Active),E. coli IC50 [10]: −/− (=Not Active); P. aureginosa IC50 [11]: −/− (=Not Active); M. intracellulare IC50 [12]: −/− (=Not Active)
"N=C(N)c1ccc(OCCCCCOc2ccc(C(=N)N)cc2)cc1 [Pentamidine, reference compound]",1.4 µg/mL,6 µg/mL,,,,,,,,,,,,,,,,,,,
